One compound from ChEMBL document CHEMBL4024777, “Discovery of LY3104607: A Potent and Selective G Protein-Coupled Receptor 40 (GPR40) Agonist with Optimized Pharmacokinetic Properties to Support Once Daily Oral Treatment in Patients with Type 2 Diabetes Mellitus” (J Med Chem, 2018) can be followed below.

In brackets after ≈: the same amount, converted by molar mass. Activity calls are given as the source filed them. The calls are words filed in the database; no cut-off is given here.

As usually defined, the Cmax is the maximum level reached in the sampled fluid or tissue. The term logP denotes a log measure of how a compound divides between an organic and an aqueous phase. As a reminder, the solubility is how much of the substance goes into solution per volume. In general, half-life refers to the time in which the quantity being followed falls by half. One may read the AUC(0-t) as exposure summed from dosing to a finite time, without extrapolation to infinity. By bioavailability is commonly meant the share of a dose that reaches the circulation, judged against a reference dose that is usually intravenous. A word on the clearance: it is the volume of plasma or blood freed of the substance per unit of time. A word on the Tmax: it is the time from dosing to the highest level. For orientation: EC50 means the midpoint of the concentration-response curve.

The nature of series [1]: Cmax in Sprague-Dawley rat at 1 mg/kg, po. It counts as ADME, organism-based. Set-up: dose 1 mg/kg, route oral. As to conditions: in vivo.
A short description of series [2]: Lipophilicity, log P of the compound. As to conditions: octanol/water. In kind it is physicochemical.
Series [3] can be described thus: Cmax in Sprague-Dawley rat at 500 mg/kg, po. In kind it is ADME, organism-based. Further details: dose 500 mg/kg, route oral. The settings on record: in vivo.
Series [4] is described as follows: Solubility of the compound in pH 8.1 buffer. In kind it is physicochemical.
The target in series [5] is T1, Peroxisome proliferator-activated receptor delta (Homo sapiens) (UniProt Q03181).
T1 sequence (whole entry): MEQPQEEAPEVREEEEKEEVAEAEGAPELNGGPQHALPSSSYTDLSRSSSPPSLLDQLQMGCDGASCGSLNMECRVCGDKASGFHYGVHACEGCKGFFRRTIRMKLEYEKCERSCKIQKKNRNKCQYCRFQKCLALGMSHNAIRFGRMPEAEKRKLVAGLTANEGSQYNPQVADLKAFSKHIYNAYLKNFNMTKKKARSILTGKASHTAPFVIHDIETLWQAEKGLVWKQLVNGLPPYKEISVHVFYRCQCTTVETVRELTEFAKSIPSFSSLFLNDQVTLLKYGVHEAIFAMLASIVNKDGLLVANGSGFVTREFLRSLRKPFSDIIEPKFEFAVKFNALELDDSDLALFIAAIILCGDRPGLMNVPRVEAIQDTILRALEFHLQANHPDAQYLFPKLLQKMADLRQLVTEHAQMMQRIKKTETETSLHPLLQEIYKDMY
As to the kind of experiment: Agonist activity at GAL4-fused human PPARdelta expressed in African green monkey CV1 cells up to 30 uM after 24 hrs by luciferase reporter gene assay. In kind it is cell-based. The method, boiled down:
(§1)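 PPAR alpha, delta and gamma binding and functional activity were each tested at concentrations up to 30 µM.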
For orientation: A reporter such as luciferase makes a cellular process visible.

The test system of the next series is Rattus norvegicus. As to the kind of experiment: Antidiabetic activity in Zucker fa/fa rat assessed as reduction in blood glucose AUC at 1 to 10 mg/kg, po administered for 1 day followed by OGTT at 1 hr after compound dosing and measured 60 mins post glucose challenge by oral glucose tolerance test. It counts as functional, organism-based. The method, boiled down:
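Male Zucker fa/fa rats, 10 weeks old, were dosed orally with 1, 3 or 10 mg/kg, alongside a reference GPR40 agonist as positive control. The OGTT was run 1 h after dosing with a 2 g/kg oral glucose load. Blood glucose was sampled at 0, 10, 20, 40 and 60 min, with the legend also listing 120 min. Glucose AUC was assessed on day 1.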

Series [6] can be described thus: Half life in Sprague-Dawley rat at 1 mg/kg, iv. It counts as ADME, organism-based. The settings on record: in vivo.
The nature of series [7]: AUC (0 to 24 hrs) in Beagle dog at 30 mg/kg, po. It counts as ADME, organism-based, Canis lupus familiaris. Further details: dose 30 mg/kg, time < 24 hr, route oral. The settings on record: in vivo.
Series [8] is described as follows: Oral bioavailability in Beagle dog at 3 mg/kg. In kind it is ADME, organism-based, Canis lupus familiaris. As to conditions: in vivo. The method, boiled down: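 Fasted dogs dosed orally at 3 mg/kg. […] Bioavailability is derived relative to the 1 mg/kg IV dose.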
Series [9] can be described thus: Clearance in Sprague-Dawley rat at 1 mg/kg, iv. It counts as ADME, organism-based. The settings on record: in vivo.
Series [10] concerns the target T2, Free fatty acid receptor 1 (Homo sapiens, UniProt O14842). As to the kind of experiment: Agonist activity at human PK-tagged GPR40 expressed in HEK293 cells assessed as EA-tagged beta-arrestin recruitment after 90 mins in presence of 1 % heat inactivated FBS by beta-galactosidase reporter gene assay relative to untreated control. In kind it is cell-based.
Series [11] can be described thus: Tmax in Sprague-Dawley rat at 10 mg/kg, po. In kind it is ADME, organism-based. The settings on record: in vivo.
Series [12] can be described thus: Volume of distribution at steady state in Sprague-Dawley rat at 1 mg/kg, iv. In kind it is ADME, organism-based. As to conditions: in vivo, read-out: Vdss.
Series [13] is described as follows: AUC (0 to 24 hrs) in Sprague-Dawley rat at 10 mg/kg, po. It counts as ADME, organism-based. Set-up: dose 10 mg/kg, time < 24 hr, route oral. As to conditions: in vivo.
The nature of series [14]: Volume of distribution at steady state in Beagle dog at 1 mg/kg, iv. It counts as ADME, organism-based, Canis lupus familiaris. As to conditions: in vivo, read-out: Vdss.
Series [15] has as its target T2, Free fatty acid receptor 1. Description: Agonist activity at human GPR40 receptor expressed in HEK293 cells assessed as increase in intracellular calcium flux after 2.5 hrs measured over 3 mins by calcium 4 dye-based FLIPR assay relative to linoleic acid. Set-up: Activity: concentration or dose not given beside the values. In kind it is functional, cell-based. An outline of the steps: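 Human GPR40 calcium flux was read on FLIPR. Percent stimulation is expressed against the response to 100 uM linoleic acid.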
Background: A change in cytosolic calcium serves as a functional read-out for many receptors and channels.

Series [16] deals with T1, Peroxisome proliferator-activated receptor delta (Homo sapiens). Description: Displacement of [3H]-agonist from human PPARdelta expressed in baculovirus infecetd Sf9 cells system up to 30 uM after 10 hrs in presence of DR2 by scintillation proximity assay. The method, boiled down: as §1
In general terms: Displacement assays read how much labelled ligand stays bound in the presence of the test substance.

Series [17] deals with T2, Free fatty acid receptor 1. Description: Agonist activity at human PK-tagged GPR40 expressed in HEK293 cells assessed as EA-tagged beta-arrestin recruitment after 90 mins in presence of 1 % heat inactivated FBS by beta-galactosidase reporter gene assay. It counts as cell-based.
The nature of series [18]: AUC (0 to 24 hrs) in Sprague-Dawley rat at 1 mg/kg, iv. It counts as ADME, organism-based. Further details: dose 1 mg/kg, time < 24 hr, route intravenous. The settings on record: in vivo.
The nature of series [19]: AUC (0 to 24 hrs) in Beagle dog at 300 mg/kg, po. It counts as ADME, organism-based, Canis lupus familiaris. Set-up: time < 24 hr, dose 300 mg/kg, route oral. The settings on record: in vivo.
Series [20] concerns the target Voltage-gated inwardly rectifying potassium channel KCNH2 (Homo sapiens, UniProt Q12809). Description: Inhibition of human ERG at 100 uM.
A short description of series [21]: Protein binding in plasma (unknown origin) by equilibrium dialysis assay. It counts as ADME, cell-free. As to conditions: read-out: PPB.
Series [22] is described as follows: Tmax in Beagle dog at 100 mg/kg, po. In kind it is ADME, organism-based, Canis lupus familiaris. As to conditions: in vivo. An outline of the steps:
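Dogs dosed orally at 30, 100 or 300 mg/kg, N = 2 per dose.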

T2 sequence (O14842 whole entry): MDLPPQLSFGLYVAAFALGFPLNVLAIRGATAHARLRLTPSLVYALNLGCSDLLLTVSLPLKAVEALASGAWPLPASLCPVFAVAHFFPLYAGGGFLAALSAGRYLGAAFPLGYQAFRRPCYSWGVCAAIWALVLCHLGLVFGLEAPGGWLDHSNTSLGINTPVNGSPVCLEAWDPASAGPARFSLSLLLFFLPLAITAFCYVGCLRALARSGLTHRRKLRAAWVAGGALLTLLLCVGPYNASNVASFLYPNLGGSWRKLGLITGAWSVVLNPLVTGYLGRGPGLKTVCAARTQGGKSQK
Chain of Voltage-gated inwardly rectifying potassium channel KCNH2 (Q12809 whole entry): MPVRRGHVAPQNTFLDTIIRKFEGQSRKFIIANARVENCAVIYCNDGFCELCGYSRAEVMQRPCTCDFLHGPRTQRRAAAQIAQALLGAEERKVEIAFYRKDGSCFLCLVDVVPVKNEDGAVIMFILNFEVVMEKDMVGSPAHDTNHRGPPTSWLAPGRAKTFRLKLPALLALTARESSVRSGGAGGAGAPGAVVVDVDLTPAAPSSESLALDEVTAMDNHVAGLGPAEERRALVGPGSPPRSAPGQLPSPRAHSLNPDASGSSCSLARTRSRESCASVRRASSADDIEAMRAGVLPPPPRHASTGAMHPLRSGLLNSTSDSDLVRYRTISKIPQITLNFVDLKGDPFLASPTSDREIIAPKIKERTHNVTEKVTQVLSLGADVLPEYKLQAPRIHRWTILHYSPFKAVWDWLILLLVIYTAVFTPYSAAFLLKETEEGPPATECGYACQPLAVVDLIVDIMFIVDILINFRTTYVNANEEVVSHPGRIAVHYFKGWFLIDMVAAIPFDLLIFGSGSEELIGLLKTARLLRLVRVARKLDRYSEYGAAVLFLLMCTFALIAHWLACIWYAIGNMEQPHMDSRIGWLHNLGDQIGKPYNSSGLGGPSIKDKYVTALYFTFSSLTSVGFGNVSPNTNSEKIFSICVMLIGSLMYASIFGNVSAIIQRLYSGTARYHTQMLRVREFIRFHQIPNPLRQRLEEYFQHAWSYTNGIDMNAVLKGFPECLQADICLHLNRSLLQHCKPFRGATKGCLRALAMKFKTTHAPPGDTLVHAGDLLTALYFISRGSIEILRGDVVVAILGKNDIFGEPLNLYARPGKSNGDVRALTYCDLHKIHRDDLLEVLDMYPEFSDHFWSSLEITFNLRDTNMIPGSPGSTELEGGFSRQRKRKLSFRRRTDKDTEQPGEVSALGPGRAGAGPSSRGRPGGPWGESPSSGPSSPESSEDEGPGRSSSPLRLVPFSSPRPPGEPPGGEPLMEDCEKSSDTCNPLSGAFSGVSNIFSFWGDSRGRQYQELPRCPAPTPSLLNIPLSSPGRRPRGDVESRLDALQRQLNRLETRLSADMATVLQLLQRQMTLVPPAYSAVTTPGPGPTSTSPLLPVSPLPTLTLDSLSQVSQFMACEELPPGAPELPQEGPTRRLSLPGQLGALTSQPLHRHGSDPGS

As to `CC#C[C@@H](CC(=O)O)c1ccc(OCc2ccc3nc(-c4c(C)cccc4C)nn3c2)cc1`, the Cmax in series [1] turned out to be 3.38 µg/mL; in [3], 281 µg/mL. Besides, the logP in series [2] is 4.8. The compound further registered a solubility in [4] of 173 µg/mL (≈ 394 µM). For the same compound, the outcome in series [5] and in series [16] was inactive. In addition, the outcome in the series with Rattus norvegicus was Active. Further, the half-life in series [6] was 3.98 h. For the same compound, the AUC(0-t) at 24 h is 120 µg·h/mL in series [7], 215 µg·h/mL in [13], 12.7 µg·h/mL in [18] and 4010 µg·h/mL in series [19]. Further, the bioavailability in [8] is 83%. Further, the clearance in series [9] is 1.32 mL/min/kg. The %max in [10] stood at 124%. Also, the Tmax stood at 4 h in [11] and 3 h in [22]. For the same compound, the Vd in series [12] came to 0.33 L/kg; in series [14] it was 0.27 L/kg. Moreover, the Activity in series [15] is 54%. In addition, the EC50 in [17] was determined as 108 nM. The “inhibition (INH)” value in series [20] was “Not Active”. In [21], the fraction unbound was less than 0.01.
